In data set [1] the test system is Lipid bilayer. As to the kind of experiment: Induction of membrane disruption in PC/CL large unilamellar vesicles assessed as calcein-entrapped liposome leakage at 1 uM after 15 mins by spectrofluorophotometric assay relative to control. Particulars: artificial membrane, 0.25 h.
For data set [2], the system named is Lipid bilayer. As to the kind of experiment: Induction of membrane disruption in PG/CL/PE large unilamellar vesicles assessed as calcein-entrapped liposome leakage at 1 to 64 uM after 15 mins by spectrofluorophotometric assay. In short, it runs like this: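 Calcein-loaded LUVs (PG/CL/PE 2:1:7 w/w/w, E. coli membrane mimic), extruded through 100-nm filters, free dye removed on Sephadex G-50. Lipid (100 μM) incubated 15 min with peptide (1–64 μM). Calcein release read at ex 490/em 520 nm and normalised to Triton X-100. Triplicate, three biological replicates.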

Data set [3] has as its system Candida albicans. As to the kind of experiment: Fungicidal activity against Candida albicans cgmcc2.2086 assessed as reduction in bacterial growth at MFC by time-kill assay. Type of data set: functional, organism-based. In short, it runs like this: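 Time-kill assay. E. coli ATCC 25922, S. aureus ATCC 29213 or C. albicans cgmcc 2.2086 at a final 0.5-1×10^5 CFU mL-1 treated at 1×MBC/MFC. Aliquots collected at different times to calculate survival, with an untreated control. Mean of three independent experiments, each with three technical replicates.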

The next data set has as its system RAW264.7. As to the kind of experiment: Cytotoxicity against mouse RAW264.7 cells assessed as cell viability at 2 to 64 uM measured after 18 to 24 hrs by MTT assay relative to control. Format: cell-based. Particulars: raw264.7, 64 µM. In short, it runs like this:
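MTT assay: RAW264.7 cells seeded at 1.0–2.0×10^4 per well and exposed to peptide (2–64 µM) for 18–24 h at 37 °C in 5% CO2. MTT (0.5 mg/mL) added for 4 h, formazan dissolved in DMSO, read at 570 nm. At least three independent experiments with triplicate wells.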

Data set [4] deals with Staphylococcus aureus. Briefly: Induction of morphological changes in Staphylococcus aureus ATCC 29213 assessed as cell content leakage at MBD measured after 1 hr by atomic force microscopic analysis. Type of data set: functional, organism-based.
Data set [5] relates to Pseudomonas aeruginosa. As to the kind of experiment: Bactericidal activity against gentamicin-resistant Pseudomonas aeruginosa ATCC 27853 incubated for 24 hrs followed by replating on agar plate and measured after overnight incubation. Format: functional, organism-based.
Data set [6] has as its system Escherichia coli. Briefly: Induction of morphological changes in Escherichia coli ATCC 25922 assessed as hole formation at MBD measured after 1 hr by scanning electron microscopic analysis. Type of data set: functional, organism-based.
Data set [7] deals with Escherichia coli. Briefly: Induction of morphological changes in Escherichia coli ATCC 25922 assessed as cell content leakage at MBD measured after 1 hr by scanning electron microscopic analysis. Format: functional, organism-based.
In data set [8] the test system is Candida albicans. Briefly: Antifungal activity against Candida albicans cgmcc2.2086 assessed as ratio of MIC95 in presence of CaCl2 to in absence of CaCl2. Format: functional. In short, it runs like this:
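C. albicans cgmcc 2.2086, (0.5–1) × 10^3 CFU/mL final in MOPS-buffered RPMI 1640, with or without 2 mM CaCl2 (final). Peptide serially diluted in 0.2% BSA and mixed 1:1, 48 h at 28 °C. MIC is the lowest concentration inhibiting 95% of growth by A492. Three independent assays, each with three technical replicates.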

Data set [9] deals with Staphylococcus aureus. Briefly: Induction of morphological changes in Staphylococcus aureus ATCC 29213 assessed as hole formation at MBD measured after 1 hr by atomic force microscopic analysis. Type of data set: functional, organism-based.
The subject of data set [10] is Staphylococcus aureus. As to the kind of experiment: Bactericidal activity against Staphylococcus aureus ATCC 29213 assessed as reduction in bacterial growth at MBC measured within 30 mins by time-kill assay relative to control. Type of data set: functional. On the set-up: scale not given: the % may be the effect or the level left. Summed up: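 Time-kill: cells at a final 0.5–1×10^5 CFU/mL were exposed to peptide at 1×MBC/MFC. Aliquots were removed at intervals to count survivors against an untreated control. Means of three independent experiments, each with three technical replicates.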

Data set [11] relates to Staphylococcus aureus. As to the kind of experiment: Induction of morphological changes in Staphylococcus aureus ATCC 29213 assessed as sparse distribution of cytoplasm at MBD measured after 1 hr by transmission electron microscopic analysis. Format: functional, organism-based.
Data set [12] concerns Pseudomonas aeruginosa. Briefly: Antibacterial activity against Pseudomonas aeruginosa ATCC 27853 at sub-MBC measured after 30 serial passages. Type of data set: functional, organism-based. Summed up: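 P. aeruginosa ATCC 27853 passaged every 24 h by 100-fold dilution in MHB containing sub-MBC drug, for 30 passages. MBC was tested on the cells from each passage. Control cells were passaged in drug-free MHB. Run independently in triplicate with three biological replicates.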

For the next data set, the system named is Lipopolysaccharide (LPS). Briefly: Displacement of BODIPY-TR-cadaverine from Escherichia coli O111:B4 LPS at 16 uM after 1 hr by spectrofluorophotometric method relative to control. Summed up: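 E. coli O111:B4 LPS (50 μg/mL) preloaded 4 h with BODIPY-TR-cadaverine (5 μg/mL) in 50 mM Tris, pH 7.4. Mixed 1:1 with peptide (1–64 µM series), 1 h at 37 °C, then fluorescence read. Expressed as %ΔF: 0% is probe with LPS and no peptide, 100% is probe with LPS plus 10 μg/mL polymyxin B. Three technical replicates.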

Data set [13] deals with Staphylococcus aureus. As to the kind of experiment: Drug uptake in plasma membrane of Staphylococcus aureus ATCC 29213 at MBC measured after 30 mins using FITC-labeled compound by microscopic analysis. Type of data set: ADME, organism-based. The settings on record: in vivo, 0.5 h. Summed up:
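E. coli ATCC 25922 or S. aureus ATCC 29213 (OD600 0.2) incubated with FITC-labeled peptide at 1×MBC, 37 °C, 30 min. Cells washed, resuspended with PI (10 μg/mL) in PBS, smeared and imaged by superresolution microscopy using 488 and 535 nm filters for FITC and PI. Peptide-free cells served as controls. Three independent scans.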

Data set [14] deals with Escherichia coli. As to the kind of experiment: Induction of morphological changes in Escherichia coli ATCC 25922 assessed as appearance of intracellular empty area at MBD measured after 1 hr by transmission electron microscopic analysis. Format: functional, organism-based.
Data set [15] deals with Pseudomonas aeruginosa. As to the kind of experiment: Antibacterial activity against gentamicin-resistant Pseudomonas aeruginosa ATCC 27853 measured after 24 hrs. Format: functional, organism-based. Summed up: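 Broth microdilution modified from NCCLS. Mid-log bacteria at (0.5–1) × 10^5 CFU mL−1 in MHB, mixed with peptides serially diluted in 0.2% BSA. Incubated 24 h at 37 °C, read at A492. MIC taken as lowest concentration giving 95% growth inhibition. At least three independent experiments, each with three technical replicates.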

Data set [16] has as its system Escherichia coli. Briefly: Bactericidal activity against Escherichia coli ATCC 25922 assessed as reduction in bacterial growth at MBC measured within 30 mins by time-kill assay relative to control. Format: functional. On the set-up: scale not given: the % may be the effect or the level left. Summed up: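 Time-kill assay. Cells at a final 0.5–1 × 10^5 CFU mL−1 were exposed to peptide at 1×MBC. Aliquots were removed at different times to calculate the survival rate against an untreated control. Mean of three independent experiments, each with three technical replicates.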

For data set [17], the system named is Escherichia coli. As to the kind of experiment: Induction of morphological changes in Escherichia coli ATCC 25922 assessed as appearance of visible sparse cytoplasmic distribution at MBD measured after 1 hr by transmission electron microscopic analysis. Type of data set: functional, organism-based.
Data set [18] relates to Candida albicans. Briefly: Antifungal activity against Candida albicans cgmcc2.2086 infected in C57BL/6 mouse model of keratitis assessed as reduction in fungal colonies in eyeballs at 5 mg/ml administered as topical eye drop every 5 mins for first 4 hrs and every 30 mins for next 7 hrs measured post-last dose by agar plate method relative to control. Format: functional. Further details: scale not given: the % may be the effect or the level left.

The subject of data set [19] is Escherichia coli. Briefly: Antibacterial activity against Escherichia coli ATCC 25922 assessed as ratio of MIC95 in presence of NaCl to in absence of NaCl. Format: functional.

The source made the active and inactive calls. The calls are words filed in the database; no cut-off is given here. Some results are limits rather than exact numbers.

`CC[C@H](C)[C@H](NC(=O)CN)C(=O)NCC(=O)N[C@@H](C)C(=O)N[C@H](C(=O)N[C@@H](CC(C)C)C(=O)N[C@@H](CCCCN)C(=O)N[C@H](C(=O)N[C@@H](CC(C)C)C(=O)N[C@H](C(=O)N[C@H](C(=O)NCC(=O)N[C@@H](CC(C)C)C(=O)N1CCC[C@H]1C(=O)N[C@@H](C)C(=O)N[C@@H](CC(C)C)C(=O)N[C@H](C(=O)N[C@@H](CO)C(=O)N[C@@H](Cc1c[nH]c2ccccc12)C(=O)N[C@H](C(=O)N[C@@H](CCCCN)C(=O)N[C@@H](CCCNC(=N)N)C(=O)N[C@@H](CCCCN)C(=O)N[C@@H](CCCNC(=N)N)C(=O)N[C@@H](CCC(N)=O)C(=O)N[C@@H](CCC(N)=O)C(N)=O)[C@@H](C)CC)[C@@H](C)CC)[C@@H](C)O)[C@@H](C)O)C(C)C)C(C)C` [MELITTIN]: the Activity in the data set with Lipid bilayer [1] was greater than 85%; in the data set on RAW264.7, “Toxic”. In addition, the outcome in the data set on Lipid bilayer [2] and in the data set with Candida albicans [3] was Active.
Turning to H-AARIILRWRFR-NH2, the result with Staphylococcus aureus [4], with Pseudomonas aeruginosa [5], in the data set on Escherichia coli [6], in the data set with Escherichia coli [7], in the data set with Staphylococcus aureus [9] and in the data set on Staphylococcus aureus [11] was Active. Also, the outcome in the data set on Pseudomonas aeruginosa [12], with Escherichia coli [14], in the data set with Pseudomonas aeruginosa [15] and with Escherichia coli [17] was Active. In addition, the Ratio in the data set on Candida albicans [8] is 4. The Activity in the data set with Staphylococcus aureus [10] is 99.99%; with Lipopolysaccharide (LPS), 99%; in the data set with Escherichia coli [16], 99.99%; in the data set on Candida albicans [18], “<=80%”. In addition, the Drug uptake result in the data set with Staphylococcus aureus [13] is “Active”.
Regarding H-AARRILRWIFR-NH2, in the data set on Escherichia coli [19], the Ratio was found to be 16.

The values are drawn from ChEMBL document CHEMBL4350958, “Rational Design of Short Peptide Variants by Using Kunitzin-RE, an Amphibian-Derived Bioactivity Peptide, for Acquired Potent Broad-Spectrum Antimicrobial and Improved Therapeutic Potential of Commensalism Coinfection of Pathogens” (J Med Chem, 2019).
